The record followed here is ChEMBL document CHEMBL1148489, “Synthesis and structure-activity relationships of 1-arylmethyl-5-aryl-6-methyluracils as potent gonadotropin-releasing hormone receptor antagonists” (J Med Chem, 2004).

The target in data set [1] is T1, Gonadotropin-releasing hormone receptor (Homo sapiens, UniProt P30968).
T1 sequence (P30968 whole entry): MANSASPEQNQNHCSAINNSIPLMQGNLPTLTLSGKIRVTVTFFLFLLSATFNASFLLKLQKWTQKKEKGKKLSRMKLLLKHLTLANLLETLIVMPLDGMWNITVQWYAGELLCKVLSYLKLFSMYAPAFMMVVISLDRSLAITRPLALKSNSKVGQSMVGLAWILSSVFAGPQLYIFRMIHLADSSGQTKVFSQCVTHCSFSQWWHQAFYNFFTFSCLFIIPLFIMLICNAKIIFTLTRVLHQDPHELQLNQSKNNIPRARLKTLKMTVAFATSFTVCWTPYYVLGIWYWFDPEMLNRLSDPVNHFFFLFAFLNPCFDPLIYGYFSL
The data set is described as follows: Binding affinity evaluated by the ability to inhibit des-Gly10[125I]Tyr5,D-Leu6,NMeLeu7,Pro9-NEt]- Gonadotropin-releasing hormone binding to cloned human Gonadotropin-releasing hormone receptor expressed in HEK293 cells. It is filed as cell-based.

Data set [2] has as its target T1, Gonadotropin-releasing hormone receptor. The data set is described as follows: In vitro inhibition of [Ca2+] influx in RBL cells expressing Gonadotropin-releasing hormone receptor. The data set is classed as functional, cell-based. An outline of the steps:
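RBL cells stably expressing full-length human GnRH receptor, attached overnight and loaded with 2 μM Fluo-4 for 1 h at 37 °C. Cells washed, then preincubated 1 min with increasing compound before 5 nM GnRH stimulation. Ca2+ flux read as fluorescence on FLIPR; IC50 derived.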

For data set [3], the target named is T2, Gonadotropin-releasing hormone receptor (Rattus norvegicus, UniProt P30969).
T2 sequence (P30969 whole entry): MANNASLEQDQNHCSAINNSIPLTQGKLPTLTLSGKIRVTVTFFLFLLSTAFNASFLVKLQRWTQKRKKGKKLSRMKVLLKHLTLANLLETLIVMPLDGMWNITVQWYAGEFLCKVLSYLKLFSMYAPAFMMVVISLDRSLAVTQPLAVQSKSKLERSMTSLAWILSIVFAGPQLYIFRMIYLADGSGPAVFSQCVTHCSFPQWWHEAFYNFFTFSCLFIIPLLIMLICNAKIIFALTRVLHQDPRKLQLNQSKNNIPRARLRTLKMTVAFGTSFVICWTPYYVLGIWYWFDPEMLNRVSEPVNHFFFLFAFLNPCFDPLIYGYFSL
The data set is described as follows: In vivo inhibition of rat Gonadotropin-releasing hormone receptor. The data set is classed as organism-based.

The subject of another data set is Mus musculus. The data set is described as follows: AUC value was determined after oral administration. The data set is classed as ADME, organism-based, Plasma. The settings on record: in vivo. The procedure, abridged:
(§1)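 Terminal blood at preset times, composite sampling, plus hepatic portal vein samples under isoflurane. Plasma flash-frozen; LLOQ 5 ng/mL. Parameters from a noncompartmental model.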

Data set [4] in a line: Oral bioavailability in mouse. It is filed as ADME, organism-based. The settings on record: in vivo. The procedure, abridged: as §1
Data set [5] can be described thus: Clearance value was determined. The data set is classed as ADME, organism-based. The settings on record: mouse, in vivo. The procedure, abridged:
as §1

Data set [6] in a line: Half life was determined. The settings on record: mouse, in vivo. The data set is classed as ADME, organism-based. An outline of the steps: as §1
Data set [7] deals with T2, Gonadotropin-releasing hormone receptor. The data set is described as follows: In vivo inhibition of rat Gonadotropin releasing hormone receptor. It is filed as organism-based.

One may read the Ki as the dissociation constant of the complex between target and ligand, obtained from inhibition or displacement. A lower Ki goes with tighter binding. `COCc1ccc(-c2c(C)n(Cc3c(F)cccc3F)c(=O)n(CCN(C)CCc3ccccn3)c2=O)cc1` yielded a Ki in data set [1] of 1400 nM.
Same read-out and setting: under `COc1cccc(-c2c(C)n(Cc3c(F)cccc3F)c(=O)n([C@H](C)CNCc3ccccc3C)c2=O)c1F` stands 7 nM; under `C=Cc1ccc(-c2c(C)n(Cc3c(F)cccc3F)c(=O)n(CCN(C)CCc3ccccn3)c2=O)cc1`, 340 nM.
The term IC50 denotes the concentration at which inhibition is half-maximal. A lower IC50 goes with inhibition by little substance. In data set [2], `CCc1ccc(CN[C@@H](C)Cn2c(=O)c(-c3cccc(OC)c3F)c(C)n(Cc3c(F)cccc3F)c2=O)o1` registered an IC50 of 27 nM. The Ki in data set [3] came out at 4.9 µM; in data set [1] it was 15 nM.
The like results for `COc1cccc(-c2c(C)n(Cc3c(F)cccc3F)c(=O)n(C[C@H](C)NCc3ccccc3)c2=O)c1F` were, in that order, 38 nM, 25 µM and 25 nM.
For `Cc1c(-c2ccc3ccccc3c2)c(=O)n(CCN(C)CCc2ccccn2)c(=O)n1Cc1c(F)cccc1F`, in data set [1], the affinity corresponds to a Ki of 460 nM.
Same read-out and setting: in the case of `Cc1c(-c2ccc3oc4ccccc4c3c2)c(=O)n(CCN(C)CCc2ccccn2)c(=O)n1Cc1c(F)cccc1F` it was 170 nM.
Regarding `CCOc1ccc(-c2c(C)n(Cc3c(F)cccc3F)c(=O)n(CCN(C)CCc3ccccn3)c2=O)cc1`, in data set [1], the affinity, expressed as Ki, was 680 nM.
Broadly, the AUC is the area under the concentration-time curve, a measure of exposure. Read a low AUC as low exposure. Usually bioavailability stands for the share of a dose that reaches the circulation, judged against a reference dose that is usually intravenous. A high value points to good availability. The clearance is the rate of elimination divided by the concentration. Read a low clearance as a low capacity for elimination. Broadly, the half-life is how long it takes for the measured level to halve. A high value points to slow decline. With `CCC(CC)N[C@@H](C)Cn1c(=O)c(-c2cccc(OC)c2F)c(C)n(Cc2c(F)cccc2F)c1=O`, the AUC with Mus musculus came out at 110 ng·h/mL. This compound registered a bioavailability in data set [4] of 8.2%. This compound also came in with a clearance in data set [5] of 129 mL/min/kg. In data set [6], this compound had a half-life of 54 min.
In turn, `Cc1ccc(-c2c(C)n(Cc3c(F)cccc3F)c(=O)n(CCN(C)CCc3ccccn3)c2=O)cc1` returned a Ki in data set [1] of 220 nM.
`COc1ccc(-c2c(C)n(Cc3c(F)cccc3F)c(=O)n(CCN(C)CCc3ccccn3)c2=O)cc1OC`: the Ki in data set [1] stood at 4800 nM.
Still for that read-out and setting: in the case of `Cc1c(-c2ccc(C(C)C)cc2)c(=O)n(CCN(C)CCc2ccccn2)c(=O)n1Cc1c(F)cccc1F` it was 110 nM; in that of `COc1cccc(-c2c(C)n(Cc3c(F)cccc3F)c(=O)n(CCN(C)CCc3ccccn3)c2=O)c1F`, 3 nM; in that of `COc1cc(-c2c(C)n(Cc3c(F)cccc3F)c(=O)n(CCN(C)CCc3ccccn3)c2=O)cc(OC)c1OC`, 10800 nM.
As to `Cc1c(-c2cccc(Cl)c2)c(=O)n(CCN(C)CCc2ccccn2)c(=O)n1Cc1c(F)cccc1F`, the Ki in data set [1] was 370 nM.
Compound `COc1cccc(-c2c(C)n(Cc3c(F)cccc3F)c(=O)n(C[C@H](C)NC3CCCC3)c2=O)c1F` had an AUC in the data set on Mus musculus of 57 ng·h/mL. In data set [4], the bioavailability was 2.2%. The clearance in data set [5] was 70.7 mL/min/kg. This compound had a half-life in data set [6] of 36 min.
Compound `COc1cccc(-c2c(C)n(Cc3c(F)cccc3F)c(=O)n(C[C@H](C)NCc3sccc3C)c2=O)c1F` displayed an IC50 in data set [2] of 4 nM. Moreover, the Ki was found to be 3.2 µM in data set [3] and 4 nM in data set [1].
`Cc1c(-c2cccc(F)c2)c(=O)n(CCN(C)CCc2ccccn2)c(=O)n1Cc1c(F)cccc1F` displayed a Ki in data set [1] of 1200 nM.
`Cc1c(-c2ccccc2F)c(=O)n(CCN(C)CCc2ccccn2)c(=O)n1Cc1c(F)cccc1F` gave a Ki in data set [1] of 81 nM.
The compound `Cc1c(-c2ccc3c(c2)OC(F)(F)O3)c(=O)n(CCN(C)CCc2ccccn2)c(=O)n1Cc1c(F)cccc1F` showed a Ki in data set [1] of 470 nM.
On the same count and under the same terms, under `COCc1cccc(-c2c(C)n(Cc3c(F)cccc3F)c(=O)n(CCN(C)CCc3ccccn3)c2=O)c1` stands 1500 nM.
Still for that read-out and setting: in the case of `CSc1ccc(-c2c(C)n(Cc3c(F)cccc3F)c(=O)n(CCN(C)CCc3ccccn3)c2=O)cc1` it was 120 nM.
As for `COc1cccc(-c2c(C)n(Cc3c(F)cccc3F)c(=O)n(CCN(C)CCc3ccccn3)c2=O)c1`, in the data set with Mus musculus, the AUC was 23 ng·h/mL. In addition, the bioavailability in data set [4] turned out to be 1.6%. Besides, in data set [5], the clearance worked out at 120 mL/min/kg. In data set [6], this compound showed a half-life of 24 min.
Regarding `Cc1c(-c2cccc(C(C)C)c2)c(=O)n(CCN(C)CCc2ccccn2)c(=O)n1Cc1c(F)cccc1F`, in data set [1], the affinity, expressed as Ki, was 240 nM.
The compound `COc1cccc(-c2c(C)n(Cc3c(F)cccc3F)c(=O)n(C[C@@H](C)NCc3nccs3)c2=O)c1F` came in with an AUC in the data set with Mus musculus of 104 ng·h/mL. Also, half-maximal inhibition in data set [2] (IC50) required 6.1 nM. This compound also displayed a bioavailability in data set [4] of 6%. Also, the Ki in data set [1] worked out at 13 nM; in data set [7], 10 µM. The compound further had a clearance in data set [5] of 97.3 mL/min/kg. This compound also gave a half-life in data set [6] of 78 min.
